To fix the notation:
B1: tRNA (parent)
chain: GUUCCGUUGGCGUAAUGGUAACGCGUCUCCCUCCUAAGGAGAAGACUGCGGGUUCGAGUCCCGUACGGAACG

Fewer inactive variants are shown than the library holds.

This data set covers variants of B1. Nature of the data set: yeast fitness relative to wild type (ratio to wild type); higher = fitter; tRNA-Arg(CCU), competitive growth, 37 C, YPD. The essentials: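 Genotype frequency changes were the basis for Darwinian fitness relative to wild type. The frequencies came from 100-nucleotide paired-end sequencing of gene amplicons from the start population and each end population of pooled yeast strains with tRNA-Arg(CCU) gene variants at the native locus. Competition ran in YPD at 37°C for 24 hours in six replicates, genotypes needed ≥ 100 starting reads, and estimates < 0.5 were set to 0.5.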
Turning to C11U C24G C33A A42G, the yeast fitness was no more than 0.5. In the case of C11G C24U U28C A42G C60U C62G it was no more than 0.5; in that of C11U C61U A65C, no more than 0.5. Turning to C11G C29U C34U C62A C66U, the yeast fitness amounted to 0.565. In the case of C11U C33G A37U it was no more than 0.5. The same measure for C11G G17C C34A A43C G56C: no more than 0.5; for C11G U54C C62U: no more than 0.5; for C11G G23C G39A: 0.525. In the case of C11G C24G C30U A43U C60G A65C it was no more than 0.5; in that of C11G C24U U28C C55G, no more than 0.5; in that of C11U C22A C29G C33U U35C A70C, no more than 0.5.

Consider C11G A15U U16C C24G A40G C62U A70C, for which the yeast fitness is no more than 0.5. In the case of C11G A36U A40C it was 0.612; in that of C11U A15C A36C A37U, no more than 0.5; in that of C11G C24U G67A, no more than 0.5. Consider C11G C31U, for which the yeast fitness was 0.632. C11U C29U U59C: the yeast fitness was no more than 0.5. In the case of C11G A15U C31A A70C it was no more than 0.5; in that of C11U G23A U35C, 0.573. In the case of C11U C31G C46A G63C A65U it was 0.531.

On to C11G A15U G58U C66A A70C, for which the yeast fitness was no more than 0.5. In the case of C11G C30A, the yeast fitness turned out to be 0.588. In the case of C11U G68C it was 0.814; in that of C11U G68U, 0.898. Regarding C11G C24G C27U C55U, the yeast fitness stood at 0.55.

Consider C11G C33U A36G C55U, for which the yeast fitness was no more than 0.5. In the case of C11G U16C C27G it was no more than 0.5; in that of C11U G68C A69U, 0.54.

As to C11U C29U A36U C66U G67A, the yeast fitness was no more than 0.5. As to C11G G38C C55U C61G, the yeast fitness is no more than 0.5. The same measure for C11U C30G A40C C61U: no more than 0.5. In the case of C11G G67A it was 0.635. The same measure for C11G A20C G23A G52C C61U: 0.662; for C11G U54C: 0.512. For the variant C11U A21C A42G C49U A69C A70G, the yeast fitness is no more than 0.5.

On to C11G C27U U28A, for which the yeast fitness amounted to 0.537. In the case of C11G U26A U35A G67C it was no more than 0.5. In the case of C11G A37C A42G C66G G68U, the yeast fitness was no more than 0.5. The same measure for C11U U13A C30U G38C C49A: no more than 0.5; for C11G A36C U47C C49U A69C: no more than 0.5; for C11G G12C A20G A43G A45C A69U: no more than 0.5. As to C11G G48A, the yeast fitness is 0.582. The same measure for C11G G56A: 0.721; for C11G U59C: 0.589; for C11U G56A C62A: 0.567. In the case of C11U G56A C62G it was no more than 0.5; in that of C11G A42U C66G G67U, no more than 0.5; in that of C11U G18C C31U C62U, no more than 0.5. As for C11G C29A A40U G52A, the yeast fitness was no more than 0.5.

In the case of C11U A45C, the yeast fitness worked out at 0.836.

Take C11U A45U: the yeast fitness was 0.951. In the case of C11U G17C U32A C46A it was no more than 0.5; in that of C11G C22G A45C, no more than 0.5. In the case of C11G U16C C27G C61U it was 0.545.

On to C11G C33A A42C, for which the yeast fitness worked out at 0.7. The same measure for C11U G18A G48A G67C: no more than 0.5. In the case of C11U A37C A42G A43U C62A it was no more than 0.5. The same measure for C11G C24G C60A G68A: no more than 0.5; for C11U G18A A36U: no more than 0.5. In the case of C11U A42C A57C, the yeast fitness is no more than 0.5. The same measure for C11G C29U C34U G68C: no more than 0.5.

As to C11U A21G U59A C62G, the yeast fitness is 0.502.

With C11G C61U G68A, the yeast fitness is no more than 0.5. In the case of C11U A36U G39A it was no more than 0.5; in that of C11G G41C, 0.662. Consider C11U U13A G41A A45U G58U C60A, for which the yeast fitness is no more than 0.5. As for C11U C34A, the yeast fitness stood at 0.758. In the case of C11G C29G C33U C46A C49G it was 0.564; in that of C11U A15C, 0.595; in that of C11U C22U C66U A70C, no more than 0.5. In the case of C11G A21U G68C it was no more than 0.5. The same measure for C11U C31U C46G U47A A65C: no more than 0.5; for C11G A15C C34U A65C: no more than 0.5. Turning to C11G G17A A20U C33G A43C C61G A65G, the yeast fitness was no more than 0.5. In the case of C11U C22G C27U C31G it was no more than 0.5. In the case of C11U A21C C27G G39C A57C G68U it was no more than 0.5; in that of C11U A14G U16G C24G U26C U47G G50C C66A, no more than 0.5; in that of C11U A40G G44C U53C C55A A65U, no more than 0.5. The same measure for C11U A20U: 0.75; for C11U G41A: 0.902. For C11G A42U A65G C66G G68A, the yeast fitness is no more than 0.5.

C11U G58U C61A: the yeast fitness was no more than 0.5. The same measure for C11U G17C C62U A69U: 0.567.

The values above are taken from the RNAGym collection of RNA variant scans (doi:10.1126/science.aae0568).
